From ChEMBL document CHEMBL3243991, “Antiinflammatory agents. 1. Synthesis and antiinflammatory activity of 2-amino-3-benzoylphenylacetic acid” (J Med Chem, 1979)

Legend:
Liver microsome = assay: Drug metabolism in rat liver microsomes assessed as recovery as total extract radioactivity by TLC; type: ADME
Procedure, shortened: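 14C-labeled substrate (10 mg) was sonicated into 30 mL of 0.1 M Na+/K+ phosphate buffer, pH 7.4. The mixture was extracted with three portions of ether, extract radioactivity recovery was determined, and TLC was run immediately (acetone/CHCl3 2:98).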

Rattus norvegicus [1] = assay: Antiinflammatory activity in fasted male rat assessed as decrease in carrageenan-induced pleural fluid at 100 mg/kg, po after 5 hrs by Evans blue carrageenan pleural effusion assay relative to control; type: functional
Procedure, shortened: (§1)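 Evans blue carrageenan pleural effusion assay, run by sequential analysis. Screened first at 316 mg/kg orally alongside acetylsalicylic acid at the same dose; active agents were retested in 6 rats at one or two doses against phenylbutazone. Given by gavage (10 mL/kg) in water with 0.5% Tween 80. Pleural fluid measured in mL ± SD; % decrease taken versus vehicle control.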

Rattus norvegicus [2] = assay: Antiinflammatory activity in fasted male rat assessed as decrease in carrageenan-induced pleural fluid at 316 mg/kg, po after 5 hrs by Evans blue carrageenan pleural effusion assay relative to control; type: functional; procedure, shortened: as §1
Rattus norvegicus [3] = assay: Antiinflammatory activity against adjuvant-induced arthritis in Lewis Wistar rat assessed as potency in adjuvant injected foot treated po once daily on days 18 to 22 and 25 to 28 relative to phenylbutazone
Rattus norvegicus [4] = assay: Antiinflammatory activity against adjuvant-induced arthritis in Lewis Wistar rat assessed as change in 11 day edema volume in adjuvant uninjected foot at 3.16 mg/kg, po treated once daily on days 18 to 22 and […]; type: functional
Procedure, shortened: (§2)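 Therapeutic regimen in the adjuvant-induced arthritic rat model: compound given once daily on days 18-22 and 25-28. Dosed by gavage (10 mL/kg) as a solution or suspension in water containing 0.5% Tween 80. Groups of 8 rats (one group of 7), with vehicle-dosed negative and positive controls. Injected- and uninjected-foot edema (mL ± SD) and body-weight change (g ± SD) recorded over 11 days; p < 0.05 flagged.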

Rattus norvegicus [5] = assay: Antiinflammatory activity in fasted male rat assessed as decrease in carrageenan-induced pleural fluid at 4 mg/kg, po after 5 hrs by Evans blue carrageenan pleural effusion assay relative to control; type: functional; details: for inhibition in vivo at 4 mg/kg: Rattus norvegicus, Pleural fluid, po, 5 h; procedure, shortened: as §1
Rattus norvegicus [6] = assay: Antiinflammatory activity against adjuvant-induced arthritis in Lewis Wistar rat assessed as change in 11 day edema volume in adjuvant uninjected foot at 0.316 mg/kg, po treated once daily on days 18 to 22 and […]; type: functional; procedure, shortened: as §2
Rattus norvegicus [7] = assay: Antiinflammatory activity against adjuvant-induced arthritis in Lewis Wistar rat assessed as change in 11 day edema volume in adjuvant injected foot at 3.16 mg/kg, po treated […]; type: functional
Rattus norvegicus [8] = assay: Antiinflammatory activity in fasted male rat assessed as decrease in carrageenan-induced pleural fluid at 0.8 mg/kg, po after 5 hrs by Evans blue carrageenan pleural effusion assay relative to control; type: functional; details: for inhibition in vivo at 0.8 mg/kg: Rattus norvegicus, Pleural fluid, po, 5 h; procedure, shortened: as §1
Rattus norvegicus [9] = assay: Antiinflammatory activity against adjuvant-induced arthritis in Lewis Wistar rat assessed as change in 11 day edema volume in adjuvant injected foot at 0.316 mg/kg, po treated once daily on days 18 to 22 and […]; type: functional; procedure, shortened: as §2
Rattus norvegicus [10] = assay: Toxicity in adjuvant-induced arthritis Lewis Wistar rat model assessed as change in 11 day weight at 3.16 mg/kg, po treated once daily on days 18 to 22 and […]; type: organism-based; design: dose 3.16 mg/kg, route oral; details: in vivo, 264 h; procedure, shortened: as §2
Rattus norvegicus [11] = assay: Antiinflammatory activity against adjuvant-induced arthritis in Lewis Wistar rat assessed as change in 11 day edema volume in adjuvant injected foot at 0.03 mg/kg, po treated once daily on days 18 to 22 and 25 to 28
Rattus norvegicus [12] = assay: Antiinflammatory activity against adjuvant-induced arthritis in Lewis Wistar rat assessed as change in 11 day edema volume in adjuvant uninjected foot at 0.03 mg/kg, po treated once daily on days 18 to 22 and […]; type: functional; procedure, shortened: as §2
Rattus norvegicus [13] = assay: Toxicity in adjuvant-induced arthritis Lewis Wistar rat model assessed as change in 11 day weight at 0.03 mg/kg, po treated once daily on days 18 to 22 and […]; type: organism-based; design: dose 0.03 mg/kg, route oral; details: in vivo, 264 h; procedure, shortened: as §2
Rattus norvegicus [14] = assay: Toxicity in adjuvant-induced arthritis Lewis Wistar rat model assessed as change in 11 day weight at 0.316 mg/kg, po treated once daily on days 18 to 22 and […]; type: organism-based; design: dose 0.316 mg/kg, route oral; details: in vivo, 264 h; procedure, shortened: as §2
Rattus norvegicus [15] = assay: Antiinflammatory activity against adjuvant-induced arthritis in Lewis Wistar rat assessed as potency in adjuvant uninjected foot treated po once daily on days 18 to 22 and 25 to 28 relative to phenylbutazone
Rattus norvegicus [16] = assay: Antiinflammatory activity in fasted male rat assessed as decrease in carrageenan-induced pleural fluid at 60 mg/kg, po after 5 hrs by Evans blue carrageenan pleural effusion assay relative to control; type: functional; procedure, shortened: as §1
Rattus norvegicus [17] = assay: Antiinflammatory activity in fasted male rat assessed as decrease in carrageenan-induced pleural fluid at 300 mg/kg, po after 5 hrs by Evans blue carrageenan pleural effusion assay relative to control; type: functional; procedure, shortened: as §1
Rattus norvegicus [18] = assay: Antiinflammatory activity in fasted male rat assessed as decrease in carrageenan-induced pleural fluid at 50 mg/kg, po after 5 hrs by Evans blue carrageenan pleural effusion assay relative to control; type: functional; procedure, shortened: as §1
Rattus norvegicus [19] = assay: Antiinflammatory activity in fasted male rat assessed as decrease in carrageenan-induced pleural fluid at 10 mg/kg, po after 5 hrs by Evans blue carrageenan pleural effusion assay relative to control; type: functional; procedure, shortened: as §1
Rattus norvegicus [20] = assay: Antiinflammatory activity against adjuvant-induced arthritis in Lewis Wistar rat assessed as change in 11 day edema volume in adjuvant injected foot at 0.0316 mg/kg, po treated […]; type: functional
Rattus norvegicus [21] = assay: Antiinflammatory activity against adjuvant-induced arthritis in Lewis Wistar rat assessed as change in 11 day edema volume in adjuvant uninjected foot at 0.0031 mg/kg, po […]; type: functional
Rattus norvegicus [22] = assay: Antiinflammatory activity against adjuvant-induced arthritis in Lewis Wistar rat assessed as change in 11 day edema volume in adjuvant injected foot at 0.0031 mg/kg, po treated once daily on days 18 to 22 and […]; type: functional; procedure, shortened: as §2
Rattus norvegicus [23] = assay: Antiinflammatory activity against adjuvant-induced arthritis in Lewis Wistar rat assessed as change in 11 day edema volume in adjuvant uninjected foot at 0.0316 mg/kg, po treated once daily on days 18 to 22 and […]; type: functional; procedure, shortened: as §2
Rattus norvegicus [24] = assay: Toxicity in adjuvant-induced arthritis Lewis Wistar rat model assessed as change in 11 day weight at 0.0316 mg/kg, po treated once daily on days 18 to 22 and 25 to 28; details: in vivo, 264 h
Rattus norvegicus [25] = assay: Toxicity in adjuvant-induced arthritis Lewis Wistar rat model assessed as change in 11 day weight at 0.0031 mg/kg, po treated once daily on days 18 to 22 and 25 to 28; details: in vivo, 264 h
Rattus norvegicus [26] = assay: Antiinflammatory activity in fasted male rat assessed as decrease in carrageenan-induced pleural fluid at 2 mg/kg, po after 5 hrs by Evans blue carrageenan pleural effusion assay relative to control; type: functional; procedure, shortened: as §1
Rattus norvegicus [27] = assay: Antiinflammatory activity against adjuvant-induced arthritis in Lewis Wistar rat assessed as change in 11 day edema volume in adjuvant uninjected foot at 31.6 mg/kg, po treated once daily on days 18 to 22 and […]; type: functional; procedure, shortened: as §2
Rattus norvegicus [28] = assay: Antiinflammatory activity against adjuvant-induced arthritis in Lewis Wistar rat assessed as change in 11 day edema volume in adjuvant uninjected foot at 10 mg/kg, po […]; type: functional
Rattus norvegicus [29] = assay: Antiinflammatory activity against adjuvant-induced arthritis in Lewis Wistar rat assessed as change in 11 day edema volume in adjuvant injected foot at 31.6 mg/kg, po treated […]; type: functional
Rattus norvegicus [30] = assay: Antiinflammatory activity against adjuvant-induced arthritis in Lewis Wistar rat assessed as change in 11 day edema volume in adjuvant injected foot at 10 mg/kg, po treated once daily on days 18 to 22 and […]; type: functional; procedure, shortened: as §2
Rattus norvegicus [31] = assay: Antiinflammatory activity in fasted male rat assessed as decrease in carrageenan-induced pleural fluid at 20 mg/kg, po after 5 hrs by Evans blue carrageenan pleural effusion assay relative to control; type: functional; procedure, shortened: as §1
Rattus norvegicus [32] = assay: Toxicity in adjuvant-induced arthritis Lewis Wistar rat model assessed as change in 11 day weight at 31.6 mg/kg, po treated once daily on days 18 to 22 and 25 to 28; details: in vivo, 264 h
Rattus norvegicus [33] = assay: Toxicity in adjuvant-induced arthritis Lewis Wistar rat model assessed as change in 11 day weight at 10 mg/kg, po treated once daily on days 18 to 22 and […]; type: organism-based; design: dose 10 mg/kg, route oral; details: in vivo, 264 h; procedure, shortened: as §2

`O=C(c1cccc2c1NCC2)[14c]1[14cH][14cH][14cH][14cH][14cH]1` gave a Drug recovery (Liver microsome) of 49%.
Compound `O=C(O)c1cccc2c1NCC2` has an inhibition in vivo at 100 mg/kg (Rattus norvegicus [1]) of 12.6%.
`CC(=O)Oc1ccccc1C(=O)O` [ASPIRIN] gave an inhibition in vivo at 316 mg/kg (Rattus norvegicus [2]) of 31.6%.
For `CCOC(=O)Cc1cccc(C(=O)c2ccccc2)c1N`, the “fold change (FC)” value (Rattus norvegicus [3]) was 10.9, the Activity (Rattus norvegicus [4]) was -0.1 mL and the inhibition in vivo at 4 mg/kg (Rattus norvegicus [5]) was 37.3%. For the same compound, the Activity (Rattus norvegicus [6]) was 0.1 mL, the Activity (Rattus norvegicus [7]) was -0.6 mL and the inhibition in vivo at 0.8 mg/kg (Rattus norvegicus [8]) was 26.9%. For the same compound, the Activity (Rattus norvegicus [9]) was -0.1 mL, the Activity (Rattus norvegicus [10]) was 13 g and the Activity (Rattus norvegicus [11]) was 0.4 mL. For the same compound, the Activity (Rattus norvegicus [12]) was 0.6 mL, the Activity (Rattus norvegicus [13]) was 11 g and the Activity (Rattus norvegicus [14]) was 10 g. The “fold change (FC)” value (Rattus norvegicus [15]) was 5.1.
`O=C1Cc2cccc(C(=O)c3ccccc3)c2N1` showed an inhibition in vivo at 60 mg/kg (Rattus norvegicus [16]) of 11.1% and an inhibition in vivo at 300 mg/kg (Rattus norvegicus [17]) of 17.5%.
`O=C(c1ccccc1)c1cccc2cc[nH]c12` was tested, and the Drug recovery (Liver microsome) was 16%.
In the case of `O=C(c1ccccc1)c1cccc2c1NCC2`, the inhibition in vivo at 50 mg/kg (Rattus norvegicus [18]) is reported as 35.5% and the inhibition in vivo at 10 mg/kg (Rattus norvegicus [19]) is reported as 14.5%.
Work on `Nc1c(CC(=O)O)cccc1C(=O)c1ccccc1` [AMFENAC] yielded an inhibition in vivo at 4 mg/kg (Rattus norvegicus [5]) of 33.8% and an inhibition in vivo at 0.8 mg/kg (Rattus norvegicus [8]) of 10.3%.
For `O=C1Nc2c(cccc2C(=O)c2ccccc2)C1=O`, the inhibition in vivo at 316 mg/kg (Rattus norvegicus [2]) was 18.4%.
`Nc1c(CC(=O)[O-])cccc1C(=O)c1ccccc1.[Na+]` [AMFENAC SODIUM] was tested, and the “fold change (FC)” value (Rattus norvegicus [3]) was 14.2, the “inhibition (INH)” value (Rattus norvegicus [5]) was 33.3% and the Activity (Rattus norvegicus [20]) was 0.2 mL. The Activity (Rattus norvegicus [6]) was -0.2 mL, the Activity (Rattus norvegicus [21]) was 0.6 mL and the Activity (Rattus norvegicus [22]) was 0.2 mL. For the same compound, the Activity (Rattus norvegicus [23]) was 0.4 mL, the “inhibition (INH)” value (Rattus norvegicus [8]) was 11.1% and the Activity (Rattus norvegicus [9]) was -0.3 mL. It also gave an Activity (Rattus norvegicus [24]) of 6 g, an Activity (Rattus norvegicus [25]) of 12 g and an Activity (Rattus norvegicus [14]) of 3 g. The “fold change (FC)” value (Rattus norvegicus [15]) was 23.9.
`CCCCC1C(=O)N(c2ccccc2)N(c2ccccc2)C1=O` [PHENYLBUTAZONE] showed an Activity (Rattus norvegicus [4]) of 0 mL, an Activity (Rattus norvegicus [6]) of 0.4 mL and an inhibition in vivo at 2 mg/kg (Rattus norvegicus [26]) of 0%. The Activity (Rattus norvegicus [27]) was -0.4 mL, the Activity (Rattus norvegicus [7]) was -0.3 mL and the Activity (Rattus norvegicus [9]) was 0.4 mL. For the same compound, the Activity (Rattus norvegicus [28]) was -0.2 mL, the inhibition in vivo at 50 mg/kg (Rattus norvegicus [18]) was 24.2% and the Activity (Rattus norvegicus [10]) was 8 g. It also gave an Activity (Rattus norvegicus [29]) of -0.9 mL, an Activity (Rattus norvegicus [30]) of -0.5 mL and an inhibition in vivo at 20 mg/kg (Rattus norvegicus [31]) of 19.4%. The inhibition in vivo at 10 mg/kg (Rattus norvegicus [19]) was 10.5%, the inhibition in vivo at 100 mg/kg (Rattus norvegicus [1]) was 31% and the Activity (Rattus norvegicus [32]) was 26 g. The Activity (Rattus norvegicus [14]) was 8 g and the Activity (Rattus norvegicus [33]) was 20 g.
